# Experimental data pooled from the literature.
# pEC50, pIC50: −log10 of the molar value.
# Cell line: MOLM-13
# Effect on: cell growth or viability
SMILES,assay,setting,quantity,value
Nc1cccc(-c2ccc3ncc(OCC4CCNCC4)nc3c2)c1,XTT,7 days,pEC50,4.55
NCC(=O)Nc1ccccc1/N=c1\cc(-c2ccc3c(c2)OCO3)oc2ccccc12,CCK-8,1 µM,inhibition,1.52%
Cc1cc2c(C(N)=O)cccc2n1-c1nc2c(c(NCc3ccccc3)n1)CCCN2,,72 h,pIC50,6.10
CCNc1nc2ccc(-c3c/c(=N\c4ccccc4NC(=O)CCN)c4ccccc4o3)cc2o1,CCK-8,1 µM,inhibition,12.2%
CN(C)CCNC(=O)c1ccc(-c2nc3ccc4[nH]ncc4c3c3c2CCCC3)c(F)c1,,72 h,GI50,262 nM
C[C@H](N)C(=O)Nc1ccccc1/N=c1\cc(-c2ccc3c(c2)OCCO3)oc2c(N)cccc12,CCK-8,1 µM,inhibition,3.7%
Cc1n[nH]c2ccc3nc(-c4ccc(C(=O)NCCN(C)C)cc4)c4c(c3c12)CCCCC4,,72 h,GI50,187 nM
CC(C)(C)[C@H](N)C(=O)Nc1ccccc1/N=c1\cc(-c2ccc3c(c2)OCCO3)oc2cc(F)ccc12,CCK-8,1 µM,inhibition,6.65%
c1ccc(COc2ccc(Nc3ccc4ncc(OCC5CCNCC5)nc4c3)cc2)cc1,XTT,7 days,pEC50,6.08
CONC(=O)c1cccc2c1cc(C)n2-c1nc2c(c(NCc3ccccc3)n1)CCCN2,,72 h,pIC50,5.85
COc1ccc2/c(=N/c3ccccc3NC(=O)N3CCOCC3)cc(-c3ccc4c(c3)OCCO4)oc2c1,CCK-8,1 µM,inhibition,3.11%
c1cc(N2CCCCC2)ccc1Nc1cc2ncc(OCC3CCNCC3)nc2cc1-c1ccc(N2CCCCC2)cc1,XTT,7 days,pEC50,5.55
Cc1n[nH]c2ccc3nc(-c4ccc(C(=O)NCCN(C)C)cc4F)c4c(c3c12)CCCC4,,72 h,GI50,47 nM
Fc1ccc(Oc2ccc(Nc3ccc4ncc(OCC5CCNCC5)nc4c3)cc2)cc1,XTT,7 days,pEC50,5.80
CN(C)CCNC(=O)c1ccc(-c2nc3ccc4[nH]ncc4c3c3c2CCCC3)cc1,,72 h,GI50,100 nM
